Test results reported in ChEMBL document CHEMBL4266022, “Azaphilone Derivatives from the Fungus Coniella fragariae Inhibit NF-κB Activation and Reduce Tumor Cell Migration” (J Nat Prod, 2018).
Activity calls are given as the source filed them. The rule behind the calls is not given here.

What was measured:
[1] = tested on: MDA-MB-231; test: Cytotoxicity against human MDA-MB-231 cells assessed as decrease in cell viability after 24 hrs by cellTiter-Glo reagent based assay; assay type: functional; details: MDA-MB-231, 24 h
Procedure, shortened: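 MDA-MB-231 cells (RPMI, 15% FCS, 37 °C, 5% CO2) seeded at 5600 cells/well in 384-well plates, cultured overnight, then treated 24 h. Viability by CellTiter-Glo luminescence. Positive control 5 μM staurosporine; 1% DMSO set as 100% viability.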

[2] = tested on: MDA-MB-231; test: Inhibition of cell migration in human MDA-MB-231 cells at 10 uM after 24 hrs by wound-scratch assay; assay type: functional; details: MDA-MB-231, 24 h
Procedure, shortened: (§1)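 MDA-MB-231 cells seeded at 50 000 cells/well; scratch made after 24 h with automated wound maker. Compounds added, wound imaged every 2 h over 24 h by live-cell imager; migration into wound quantified.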

[3] = tested on: MDA-MB-231; test: Anti-invasive activity in human MDA-MB-231 cells assessed as inhibition of cell invasion into surrounding extracellular matrix at 10 uM after 24 hrs; assay type: functional; details: MDA-MB-231, 24 h
Procedure, shortened: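 Spheroids formed from 3000 MDA-MB-231 cells/well with 0.25% matrigel in ultralow-attachment plates (centrifuged 10 min, 1000 rpm, 4 °C), 72 h formation. Embedded in matrigel:collagen R (1:1), polymerized 1 h at 37 °C. Invasion into matrix imaged daily over 3 days, quantified by image analysis.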

[4] = tested on: MDA-MB-231; test: Inhibition of cell migration in human MDA-MB-231 cells at 5 uM after 24 hrs by wound-scratch assay; assay type: functional; procedure, shortened: as §1
[5] = Inhibition of NF-kappaB in human MDA-MB-231 cells assessed as reduction in TNFalpha-induced NF-kappaB activation incubated with compound for 20 mins followed by TNFalpha stimulation measured after 2 hrs by luminescence assay
[6] = tested on: MDA-MB-231; test: Cytotoxicity against human MDA-MB-231 cells assessed as decrease in cell viability at 5 uM after 24 hrs by cellTiter-Glo reagent based assay; assay type: functional
Procedure, shortened: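 MDA-MB-231 cells (RPMI, 15% FCS, 37 °C, 5% CO2) were seeded at 5600 cells/well, cultured overnight, then treated at 5 μM for 24 h. Viability was read by CellTiter-Glo luminescence and normalised to 1% DMSO as 100% viability.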

Structure (SMILES) | IC50 [1] [µM] | inhibition at 10 µM [2] [%] | inhibition at 10 µM [3] [%] | inhibition at 5 µM ([4]; MDA-MB-231, 24 h) [%] | IC50 [5] [µM] | Activity [6] [%] | inhibition [4]
CCCCC/C=C/C(=O)[C@H]1C(=O)O[C@@]2(C)C(=O)C(C=O)=C3C=C(C)OC=C3[C@H]12 | 21.5 | 98 | 52 | 60 | 4.4 | – | –
CCCCCCCC(=O)[C@H]1C(=O)O[C@@]2(C)C(=O)C(C=O)=C3C=C(C)OC=C3[C@H]12 | 19.6 | – | – | – | > 100 | – | –
CCCCC[C@H](O)CC(=O)C[C@H]1C2=COC(C)=CC2=C(C=O)C(=O)[C@]1(C)O | 79.3 | 83 | – | – | 29.4 | – | –
CN[C@@H]1C[C@H]2O[C@@](C)([C@@H]1OC)n1c3ccccc3c3c4c(c5c6ccccc6n2c5c31)C(=O)NC4 [STAUROSPORINE] | – | – | – | – | – | 10.9 | –
CCCCC/C=C/C(=O)C[C@H]1C2=COC(C)=CC2=C(C=O)C(=O)[C@]1(C)O | 18.6 | 78 | – | – | 37.8 | – | –
CCCCC[C@@H](CC(=O)C[C@H]1C2=COC(C)=CC2=C(C=O)C(=O)[C@]1(C)O)OC | 21.6 | – | – | – | 11.3 | – | inactive
CCCCC[C@@H](O)CC(=O)C[C@H]1C2=COC(C)=CC2=C(C=O)C(=O)[C@]1(C)O | > 100 | – | – | – | 70.7 | – | inactive
CCCCCC(CC(=O)[C@H]1C(=O)O[C@@]2(C)C(=O)C(C=O)=C3C=C(C)OC=C3[C@H]12)OC (some centres not stated) | 21 | – | – | – | > 100 | – | –
